Data reported in ChEMBL document CHEMBL1138232, “Optimization of naphthalimide-imidazoacridone with potent antitumor activity leading to clinical candidate (HKH40A, RTA 502)” (J Med Chem, 2007).

Experiments:
UACC-62 = experiment: Antitumor activity against human UACC62 cells after 48 hrs; assay type: functional; conditions: UACC-62, 48 h
Procedure, shortened: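 NCI 60 human tumour cell line screen; 48 h continuous drug exposure. Compounds tested as tri(methanesulfonate) salts, soluble in water and dilute buffers. Dilute solutions are light-sensitive and adsorb to glass or quartz.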

HCC 2998 = experiment: Antitumor activity against human HCC2998 cells after 48 hrs; assay type: functional; conditions: HCC 2998, 48 h
Procedure, shortened: (§1)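 Tested in the NCI 60 human tumour cell line screen, with continuous drug exposure for 48 h. Values include LC50 derived from the screen.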

OVCAR-3 = experiment: Antitumor activity against human OVCAR-3 cells after 48 hrs; assay type: functional; conditions: OVCAR-3, 48 h; procedure, shortened: as §1
HT-29 = experiment: Antitumor activity against human HT29 cells after 48 hrs; assay type: functional; conditions: HT-29, 48 h; procedure, shortened: as §1
[1] = Drug level in NCR nu/nu mouse plasma at 20 mg/kg, iv after 8 hrs; assay type: ADME, organism-based; parameters: dose 20 mg/kg, route intravenous
Procedure, shortened: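 Single i.v. dose of 20 mg/kg to ncr nu/nu mice and an F344 rat. Plasma concentrations followed over time and fitted by nonlinear regression to give distribution and elimination phases, AUC and apparent volumes of distribution. Detection limit 50 nM.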

A498 = experiment: Antitumor activity against human A498 cells after 48 hrs; assay type: functional; conditions: A498, 48 h; procedure, shortened: as §1
[2] = read-out: Log LC50 (the source's name) (converted)

## COc1ccc2c(c1)c(=O)c1c(NCCCN3CCN(CCCN4C(=O)c5cccc6cc([N+](=O)[O-])cc(c56)C4=O)CC3)ccc3ncn2c31.CS(=O)(=O)O
UACC-62
  GI50: 3.31 nM
UACC-62; [2]
  CC50: > 1000 nM
UACC-62; read-out: Log TGI (converted)
  TGI: 55 nM
HCC 2998
  GI50: 11.5 nM
HCC 2998; [2]
  CC50: > 1000 nM
HCC 2998; read-out: Log TGI (converted)
  TGI: > 1000 nM
OVCAR-3
  GI50: 50.1 nM
OVCAR-3; [2]
  CC50: > 1000 nM
OVCAR-3; read-out: Log TGI (converted)
  TGI: > 1000 nM
HT-29
  GI50: 2.75 nM
HT-29; [2]
  CC50: > 1000 nM
HT-29; read-out: Log TGI (converted)
  TGI: 295 nM
[1]
  concentration at 8 h: 70 nM
A498
  GI50: 6.61 nM
A498; [2]
  CC50: > 1000 nM
A498; read-out: Log TGI (converted)
  TGI: 331 nM
